In ChEMBL document CHEMBL4513216, “Probing the Open Global Health Chemical Diversity Library for Multistage-Active Starting Points for Next-Generation Antimalarials” (ACS Infect Dis, 2020):

Assay: Toxicity liver stage against HepG2, at 10uM
Format: cell-based
Set-up: test concentration 10 uM, cell line HepG2-A16-CD81EGFP
Conditions: human, HepG2-A16-CD81EGFP cells; read-out: INHIBITION
How it was run: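 Uninfected HepG2-A16-CD81EGFP cells, 3 × 10^3 per well, 1536-well, plated on prespotted compound at 10 μM final, parasite-free screening media added to match infected plates; puromycin 10 μM positive, DMSO 0.5% negative; run in parallel with 48 h PbLuc assay at 37 °C, 5% CO2; viability by CellTiter-Glo luminescence, normalized to controls.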

| Compound | cytotoxicity at 10 µM [%] |
| --- | --- |
| CCN(CC)S(=O)(=O)c1ccc2c(c1)N(Cc1ccccn1)C(=O)CS2 | 3.51 |
| COCCN1CC(O)CN(C(=O)c2cccc(C(F)(F)F)c2)CC1=O (stereo unspecified) | -3.84 |
| COC1CN(C(=O)Nc2ccccc2)CCC(=O)N(C)c2ccccc21 (stereo unspecified) | -9.69 |
| Cc1oc(-c2nc(C#N)c(N(C)C)o2)cc1S(=O)(=O)N1CCCCCC1 | -13.9 |
| CC(C)NC(=O)Cn1cc(-c2ccccc2)ncc1=O | -9.87 |
| COc1cccc(NC(=O)NCc2cnn(C)c2)c1 | -1.59 |
| Cc1cc(C(=O)NCc2c(C)nn(C)c2C)nc(N2CCOCC2)n1 | 0.0436 |
| CCn1nc(C)c(CN2CCC(c3ccn[nH]3)C2)c1C (stereo unspecified) | -0.125 |
| Cc1c(CN2CCCC2c2cncc(CN3CCCC3)n2)cnn1C (stereo unspecified) | -1.15 |
| CC(=O)N[C@H]1CCO[C@@H](c2cccc(NC(=O)Cc3ccccc3)c2)C1 | 8.3 |
| O=S(=O)(c1cn[nH]c1)N1CCCC(O)(CN2CCOCC2)CC1 (stereo unspecified) | 6.61 |
| Cn1ccnc1C(O)c1ccccc1N1CCN(CC2CCCC2)CC1 (stereo unspecified) | 0.135 |
| NC(=O)C1(c2cnccn2)CCCN1C(=O)Cc1ccsc1 (stereo unspecified) | 1.54 |
| O=C(C1CCOC1)N1Cc2ccccc2OC2(CCOCC2)C1 (stereo unspecified) | 1.32 |
| C=Cn1ncc(CN2C[C@@H]3C[C@@H](O)CN3C[C@H]2Cc2ccccc2)c1C | 4.08 |
| Cc1cc(-c2ccccc2C(=O)O)nc(C2CCCN(C(C)C)C2)n1 (stereo unspecified) | -4.47 |
| CC(O)c1cn(Cc2cccc(C(F)(F)F)c2)nn1 (stereo unspecified) | 14.1 |
| CN(CC1CCOC1)c1ncc(Br)cn1 (stereo unspecified) | 4.23 |
| Cc1ccc(S(=O)(=O)NC(=O)CCC(F)(F)F)cc1N(C)C | -3.79 |
| CC(c1cccnc1)N(C)S(C)(=O)=O (stereo unspecified) | -5.21 |
| CCCS(=O)(=O)NC(=O)c1cc(C)n(-c2ccccc2)n1 | -7.21 |
| Cc1nnc(NCc2ccc(Cl)cc2)o1 | 3.79 |
| CCC(NC(=O)Cn1ccc(=O)n(C)c1=O)c1ccccc1OC (stereo unspecified) | 7.23 |

| Compound | cytotoxicity at 10 µM [%] |
| --- | --- |
| COc1ccccc1C(=O)NCc1n[nH]c(C)n1 | -0.519 |
| COCC(C)NC(=O)CCSc1ccc(F)cc1 (stereo unspecified) | 1.28 |
| CCc1oc(C(=O)N[C@@H]2c3ccccc3C[C@@H]2O)cc1C | 0.243 |
| NC(=O)CN(CC(=O)NCCc1c(F)cccc1F)C1CCCC1 | -8.02 |
| N#Cc1cccc(Cl)c1NC1CCN(CC(N)=O)CC1 | -5.87 |
| Cc1cccc(NCCOc2cccc(C#N)c2)c1C(N)=O | -3.59 |
| Cc1cc(C)n(C2CCCN(C(=O)c3ccc(N(C)C)nn3)C2)n1 (stereo unspecified) | -9.31 |
| NCc1ccc(Oc2cccc(Cl)c2Cl)cc1 | 7.25 |
| CC(=O)N(c1ccc(C)cc1)c1nc(CN2CCCC(C)C2)cs1 (stereo unspecified) | -6.71 |
| COCCNc1ccc(CNC(=O)C2COc3ccccc32)cc1 (stereo unspecified) | -13.9 |
| Cc1nccn1CCCNc1nccnc1C#N | -7.21 |
| CCOCCC(=O)Nc1ccnn1-c1ccc(Cl)cc1 | -12.6 |
| Cc1ccc(C(=O)NS(=O)(=O)Cc2ccon2)c(C)c1 | -3.16 |
| CC(=O)N1CCCN(C(=O)Cc2c(C)nc(C)[nH]c2=O)CC1 | -8.28 |
| Cc1cc(C(C)(O)CNC(=O)c2ccc(Br)o2)c(C)o1 (stereo unspecified) | -0.159 |
| COc1ccc(Br)cc1CC(=O)N1CCCC1 | -2.69 |
| Cc1nncn1CCNC(=O)C(C)(C)c1cccc(F)c1 | 5.73 |
| CC(C)(NCC(=O)N1CCCC(C(N)=O)C1)c1ccc(Cl)cc1 (stereo unspecified) | 3.36 |
| O=C(NCCO)Nc1cccc(Cl)c1SC(F)F | 5.98 |
| Cn1nccc1-c1cnc2n1CCNC21CCN(C(=O)C2(C)CC2)CC1 | -111 |
| COc1ccc(CN2CCn3c(CNS(C)(=O)=O)nnc3C2)cc1 | 4.19 |
| CN(C)c1nccc(NCc2cc(-c3ccco3)n[nH]2)n1 | 2.27 |
| CC(C)C[C@@H](C(N)=O)n1cc(-c2cncnc2)nn1 | 3.28 |

| Compound | cytotoxicity at 10 µM [%] |
| --- | --- |
| CSCC(=O)N(C)Cc1cnn(-c2ccc(F)cc2)c1 | -13.4 |
| O=C(NCCCOc1cccnc1)c1cn(Cc2ccccc2F)nn1 | 1.03 |
| CCCN1CCC(Cc2noc(-c3ncccc3C)n2)CC1 | 0.0119 |
| CCC(C(=O)N1CCN(S(=O)(=O)N2CCCC2)CC1)n1cccn1 (stereo unspecified) | -8.56 |
| Cc1cccc(CN2C[C@@H](CN3CCCN(C)CC3)C[C@H](CO)C2)n1 | 2.04 |
| Cc1nn(C(C)C)c(C)c1CN1CCC(c2cc(C(C)C)n[nH]2)CC1 | 1.34 |
| Cc1nc2ccccn2c1CN1C[C@@H](CN2CCOCC2)[C@@H](CO)C1 | 1.73 |
| CCc1ocnc1C(=O)N1CCOC(CCCC(C)C)C1 (stereo unspecified) | 4.29 |
| CC(NC(=O)CCCc1ccc(Cl)cc1)c1n[nH]c(=O)[nH]1 (stereo unspecified) | 3.26 |
| Cc1cc(=O)c2ccccc2n1CC1CCNC1 (stereo unspecified) | 5.98 |
| COc1ccccc1OCCCN1CCNC1=O | 1.5 |
| Cc1ccccc1C(C(=O)N(C)Cc1cnn(C)c1)N(C)C (stereo unspecified) | -0.837 |
| O=C(Cn1ccc2ccccc21)NCc1cc(N2CCOCC2)ncn1 | 4.44 |
| O=C(NCc1ccc2c(c1)CCCO2)c1cn2c(n1)CNCC2 | -15.7 |
| COc1ccnc(CN2CC(=O)N(c3ccc(C)cc3)CC2C)c1OC (stereo unspecified) | -10.8 |
| CC(C)C1CN(S(=O)(=O)N(C)C)CCCN1Cc1ccc(F)cc1 (stereo unspecified) | 5.17 |
| Cc1cccnc1[C@H](C)Nc1nc(-c2cccnc2)nc2c1CNC2 | -8.52 |
| O=C(c1cnnn1-c1ccccc1)N1CCCC(c2ccn[nH]2)C1 (stereo unspecified) | -2.75 |
| CN(Cc1ccc2nsnc2c1)CC1(O)CNCCOC1 (stereo unspecified) | -5.03 |
| CCN(Cc1ccc(C)o1)C(=O)C(C)n1ccnc1C(C)C (stereo unspecified) | 7.66 |
| CCCc1cnc(C)nc1N1CCC2(CCCO2)CC1 | -13.4 |
| CN(C(=O)Cc1ccn(C)c1)C1CCCN(C2Cc3ccccc3C2)C1 (stereo unspecified) | 4.77 |
| CC(C)(C)c1nc(CN2CCC3(CCCO3)CCC2=O)no1 (stereo unspecified) | -4.57 |

| Compound | cytotoxicity at 10 µM [%] |
| --- | --- |
| CCS(=O)(=O)c1ncc(CN2CCCC2)n1CCc1ccccc1 | 5.35 |
| Cc1cc(C(=O)N2C[C@H](c3ccccc3)[C@@H](N)C2)c2ccc(F)cc2n1 | 3.96 |
| COc1ccc([C@@H]2CN(C(=O)CCCc3cn[nH]c3)C[C@H]2N(C)C)cc1 | -2.31 |
| CCS(=O)(=O)N1CCCC(c2nccn2Cc2cccnc2)C1 (stereo unspecified) | -2.78 |
| CCN1CCC(CC(=O)NCCc2nc(C)c(Cl)s2)CC1 | -7.43 |
| CC(C)[C@H]1CN(c2ccnc(N)n2)C[C@@H]1NC(=O)C1(C#N)CCOCC1 | -2.8 |
| Cc1cnn(C2(C(=O)O)CCN(c3ccncc3F)CC2)c1 | -1.94 |
| CCC[C@H]1CN(CCS(C)(=O)=O)C[C@@H]1NC(=O)c1cc[nH]n1 | 2.75 |
| CC(C)(C)c1ccc(C(=O)C2CCCN(C(=O)CNS(C)(=O)=O)C2)cc1 (stereo unspecified) | 4.1 |
| O=C(CN1CCOc2ccccc2C1)NCc1cc2n(n1)CCCNC2 | 8.1 |
| CCCn1ncc(CN(Cc2ccsc2)Cc2ccco2)c1C | 9.27 |
| CC(COc1ccccc1)NCc1cn2ccccc2n1 (stereo unspecified) | 16.6 |
| O=C(Cc1ccccc1C(F)(F)F)N1CCC2(CC1)OCCCC2O (stereo unspecified) | -2.62 |
| CC(C)C1CN(c2ncccn2)CCC(=O)N1Cc1ccc(F)cc1 (stereo unspecified) | 1.76 |
| Cn1cc(CNc2ncnc3c2CCN(Cc2ccsc2)CC3)cn1 | 15.5 |
| CSCCC(NC(=O)c1nc(SC)ncc1Cl)C(=O)O (stereo unspecified) | -8.77 |
| Cc1ncsc1C(=O)NCc1ccnc(N2CCN(C)CC2)c1 | -6.92 |
| CC(Cn1ccnc1)NC(=O)N1CCN(Cc2ccncc2)CC1 (stereo unspecified) | -4.1 |
| Cc1cnc(CN(C)C2CCN(Cc3nccn3C)C2)o1 (stereo unspecified) | -7.03 |
| Cc1nc(C(=O)N2CCCC2c2cnn(C)c2)ccc1C#N (stereo unspecified) | -13.4 |
| Cc1ccc(-c2nc(CN(Cc3cccs3)CC3CCCO3)no2)cc1 (stereo unspecified) | 0.561 |
| CCC(O)CN1CCN(C(=O)c2ccn(C)c(=O)c2)CC1 (stereo unspecified) | -10 |
| CC(=O)Nc1nc(C(=O)NCc2ccc(N3CCCC3)nc2)cs1 | -2.6 |

| Compound | cytotoxicity at 10 µM [%] |
| --- | --- |
| COc1ccc(CC(=O)N2CCCC(c3nncn3C)C2)cc1 (stereo unspecified) | -7.47 |
| O=C(c1ccccc1OCC1CC1)N1CCCC1Cn1cccn1 (stereo unspecified) | -6.77 |
| O=C(c1cccn1Cc1cccs1)N1CCN(C2CC2)CC1 | -10.4 |
| CC(C(=O)N1CCCN(Cc2ccc(C#N)cc2)CC1)n1ccnc1 (stereo unspecified) | -10.9 |
| c1coc(-c2nnc(CN3CCOC(Cn4cccn4)C3)o2)c1 (stereo unspecified) | -11 |
| CN1CCOC(CNCc2cccc(OCc3ccccn3)c2)C1 (stereo unspecified) | -16.5 |
| O=C(NCCN1CCCCCC1=O)c1n[nH]c(=O)c2ccccc12 | -4.38 |
| O=C1OCCN1CCc1nc(-c2cc3c4c(c2)CC(=O)N4CCC3)cs1 | -7.1 |
| CC(CNCc1ccc(Br)cc1)Oc1ccccn1 (stereo unspecified) | 5.36 |
| CC1(C)CC(N(Cc2ccccc2)Cc2c[nH]cn2)CC(C)(C)N1 | 5.28 |
| c1csc(CNCC2COCc3c(-c4ccoc4)nnn3C2)n1 (stereo unspecified) | -107 |
| Cc1ccc(C2(CN3CCN(Cc4cnc(C)n4C)CC3)CC2)cc1 | -3.99 |
| CN(C)CCOCC1CN(CC2CCOCC2)Cc2nnn(C)c21 (stereo unspecified) | 3.01 |
| O=C(N1CCCO1)[C@@]12CCO[C@@H]1CCN(C1CCCCC1)C2 | -5.23 |
| CN(C)C(=O)[C@@H]1C[C@@H]2CCN(Cc3ccc4c(c3)OCO4)C[C@@H]2O1 | 2.26 |
| Cc1nc(CO[C@H]2CN(C(=O)c3ccc[nH]3)[C@@H]3COC[C@H]23)cs1 | -110 |
| N#Cc1ccccc1C(=O)N1C[C@@H]2CC[C@H]1CN(c1ncccn1)C2 | 2.43 |
| CCOC(=O)N1C[C@@H]2CC[C@H]1CN(Cc1ccccc1)C2 | 2.7 |
| CS(=O)(=O)N1C[C@H]2CC[C@@H](C1)N(C(=O)CCn1cnc3ccccc31)C2 | 4.11 |
